Measurements taken from article PMC6039199 (Clinical and Translational Science, 2018).
“And” between values parts separate entries of the source, which are not always exact repeats. Identical values can stand only once. “Also recorded” adds a separate entry of the source. Like-named read-outs stand apart in the source and are kept apart here. Marks after values point to notes of the source that are not given here. One block for each compound: values may come before it.

Key:
[1] = type: in vivo, human; details: for 14C_Total(dn) (14C_Total in dpm/radioactivity dose in dpm), geometric mean: N = 6; for 14C-Total urinary excretion: mean (%CV)
Outline: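 Period 1 was the i.v. 14C microdose. In period 2, after at least 11 days washout and a fast of at least 8 h, subjects took 15 mg oral unlabeled drug (three 5-mg tablets), then a 100 μg oral 14C solution (~400 nCi) with ~240 mL water. Urine 0–96 h was assayed for 14C by AMS, summed as concentration × volume, then normalized to the administered dpm. That dose came from LSC of the solution and syringe weight. Fa = oral/i.v. geometric mean ratio, plus a mixed-effects model using all data.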

[2] = type: in vivo, human; details: for AUCinf(dn), adjusted least squares geometric mean: N = 8, mixed-effects model; for t1/2 / half-life: arithmetic mean ± SD
Outline: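 In period 1, after an overnight fast of at least 8 h, subjects received 15 mg oral unlabeled drug. A 100 μg 14C i.v. microdose (~400 nCi) was infused over ~5 min, ending 1 h post oral dose. Plasma 14C drug was measured by HPLC-AMS and unlabeled drug by HPLC-MS/MS (LLOQ 0.5 ng/mL). Noncompartmental AUClast used linear-log trapezoids and AUCinf = AUClast + Clast*/kel, normalized to the actual dose. F = ratio of adjusted geometric means, from a mixed-effects model on ln AUCinf with 90% CI.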

[3] = dose range of 0.5–300 mg, fasting state; cited from earlier work
[4] = dogs; cited from earlier work
Caco‐2 cells = details: cited from earlier work
[5] = Safety and tolerability assessments in the microtracer study; type: in vivo, human; details: for Adverse events: N = 8
Outline: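 Eight healthy adult men, fasted at least 8 h overnight, received the test compound orally plus an i.v. 14C microtracer (period 1), then oral unlabeled drug plus oral 14C microtracer (period 2). Monitoring covered adverse events, vital signs, ECGs and laboratory tests from screening through the study. A telephone follow-up for adverse events was made 14 ± 3 days after the last dose.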

[6] = cited from earlier work
[7] = ref data on file; cited from earlier work
[8] = rats; cited from earlier work
[9] = 15 mg oral unlabeled, dose-normalized to 1 mg, geometric mean (geometric %CV)
[10] = 100 μg i.v. 14C, geometric mean (geometric %CV)

Fraction absorbed Fa: geometric mean ratio (90% CI), mixed-effects model ([1]; all available data (N = 8 oral; N = 6 i.v.)): 110%
14C_Total(dn) (14C_Total in dpm/radioactivity dose in dpm), geometric mean ([1]; oral (Test, period 2), urine 0–96 h): 0.432
Fraction absorbed Fa: ratio (Test/Reference) of geometric means ([1]; six subjects with complete urine data for both treatments, fasted): 111% and 110.71%
AUCinf(dn), adjusted least squares geometric mean ([2]; 15 mg oral unlabeled (Test)): 93.16 ng·h/mL/mg
Time quantifiable in plasma postdose ([2]; 15 mg oral unlabeled, HPLC-MS/MS, LLOQ 0.5 ng/mL): 72 h
t1/2 ([2]; 15 mg oral unlabeled, listed as Unlabeled ertugliflozin): 14.04 ± 2.17 h
AUCinf(dn) [2, 9]: 93.16 (13) ng·h/mL/mg
Cmax(dn) [2, 9]: 17.09 (14) ng/mL/mg
CL/F ([2]; 15 mg oral unlabeled, geometric mean (geometric %CV)): 178.7 mL/min
Permeability classification ([2]; based on F and Fa ∼100%): highly permeable
Vd ([2]; human, plasma, iv, 100 ug): 85.5 L
clearance ([2]; human, plasma, iv, 100 ug): 187 mL/min
half-life ([2]; human, plasma, iv, 100 ug, t1/2, 100 μg i.v. 14C): 8.1 h
AUC(0-inf) ([2]; human, plasma, po, 15 mg): 1400 ng·h/mL
AUC(0-t) ([2]; human, plasma, po, 15 mg): 1380 ng·h/mL
Cmax ([2]; human, plasma, po, 15 mg): 256 ng/mL
Vd/F ([2]; human, plasma, po, 15 mg): 215 L
half-life ([2]; human, plasma, po, 15 mg, t1/2, 15 mg oral unlabeled): 14 h
Absolute oral bioavailability F: Ratio (Test/Reference) of adjusted means ([2]; oral 15 mg vs i.v. 14C 100 μg, fasted, N = 8): 105% and 104.73%
Compound: CCOc1ccc(Cc2cc([C@]34OC[C@](CO)(O3)[C@@H](O)[C@H](O)[C@H]4O)ccc2Cl)cc1 [ertugliflozin]
Oral absorption ([1]; fasted conditions): complete; also recorded: completely absorbed
Dose proportionality in exposure (AUC and Cmax) [3]: dose proportionality in exposure
Estimated Fa [4]: ~100%
BA/AB ratio (Caco‐2 cells; Caco-2): 2.1
Permeability coefficient (Caco‐2 cells; apical (A) to basolateral (B) direction): 4.1 ×10⁻⁶ cm/s
Tolerability ([5]; following i.v. and oral administration, healthy men): well tolerated
Adverse events ([5]; period 1 (i.v. administration)): Three subjects experienced three AEs (back pain and two episodes of headache)
Adverse events ([5]; period 2 (oral administration)): one subject experienced one AE (nasal congestion)
Principal biotransformation pathway ([6]; humans): glucuronidation
Renal excretion of unchanged ertugliflozin ([6]; single 25-mg oral 14C dose, healthy male subjects): 1.5%
Human fraction of dose absorbed (Fa) from mean urinary 14C recovery ([6]; single 25-mg oral 14C dose): at least 50%
Solubility classification [7]: highly soluble
Solubility of 15 mg in 250 mL aqueous media [7]: completely soluble
Estimated Fa [8]: ~75%

14C_Total(dn) (14C_Total in dpm/radioactivity dose in dpm), geometric mean ([1]; i.v. 100 μg 14C (Reference, period 1), urine): 0.390
14C-Total urinary excretion ([1]; i.v. 100 μg 14C, period 1, N = 6): 319,000 (19) dpm and 319,000 dpm
Total 14C in urine as percent of administered dose (% 14C_Total) ([1]; i.v. administration): 39%
14C-Total urinary excretion ([1]; oral 100 μg 14C, period 2, N = 8): 320,400 (10) dpm and 320,400 dpm
Total 14C in urine as percent of administered dose (% 14C_Total) ([1]; oral administration): 44%
AUCinf(dn), adjusted least squares geometric mean ([2]; 100 μg i.v. 14C (Reference)): 88.96 ng·h/mL/mg
AUCinf ([2]; 100 μg i.v. 14C microdose, period 1, N = 8, geometric mean (geometric %CV)): 8.477 (15) ng·h/mL
Time quantifiable in plasma postdose ([2]; 100 μg i.v. 14C microdose, HPLC-AMS, LLOQ 20.4 pg/mL): ~24 h
Tmax ([2]; 100 μg i.v. 14C, 5-min infusion, relative to infusion start, median (range)): 0.083 (0.083–0.100) h
t1/2 ([2]; 100 μg i.v. 14C): 8.098 ± 2.248 h
Cmax(dn) ([2]; 100 μg i.v. 14C, dose-normalized to 1 mg, geometric mean (geometric %CV)): 89.34 ^b (32) ng/mL/mg
AUClast [2, 10]: 7.859 (14) ng·h/mL
CL [2, 10]: 187.2 (15) mL/min
Cmax [2, 10]: 8.514 (32) ng/mL
Vss [2, 10]: 85.53 (15) L
Compound: ^14C‐ertugliflozin
